The source of these data is ChEMBL document CHEMBL1121809, “Cyclic guanidines. 14. Imidazo[1,2-a]thienopyrimidin-2-one derivatives as blood platelet aggregation inhibitors” (J Med Chem, 1981).

Where “and” joins values, the source holds several entries; their conditions need not be identical. Equal entries are not always repeated.

Assay [1] concerns Rattus norvegicus. Kind of assay: Effect on systolic blood pressure in rat after an oral dose at 50 mg/kg (1h after dose). In kind it is functional, Artery. In short, it runs like this: (§1)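 Male Wistar-Imamichi rats, 250 g, were given the compound orally at (50 mg/7.5 mL)/kg as a suspension in 0.5% CMC or 0.5% Tween 80. Systolic pressure and heart rate were taken by tail-cuff after prewarming at 55–60 °C for 3 min, before dosing and at set times after. Five rats per group, mean ± SD. Pressure is reported as decrease and heart rate as percent change.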

The subject of assay [2] is Rattus norvegicus. The assay is described as follows: Ex vivo inhibition of ADP-induced blood platelet aggregation in rat was measured 2 hr after administration of vehical alone (delta A/min *10e 3). In kind it is functional.
Assay [3] deals with Rattus norvegicus. Kind of assay: Effect on systolic blood pressure in rat after an oral dose at 50 mg/kg (3h after dose). In kind it is functional, Artery. In short, it runs like this:
as §1

Assay [4] relates to Rattus norvegicus. Kind of assay: Effect on systolic blood pressure in rat after an oral dose at 50 mg/kg (5h after dose). The assay is classed as functional, Artery. The method in brief:
as §1

In assay [5] the test system is Rattus norvegicus. The assay is described as follows: Effect on heart rate in rat after an oral dose at 50 mg/kg (1h after dose). The assay is classed as functional. In short, it runs like this:
as §1

Assay [6] concerns Rattus norvegicus. Kind of assay: Effect on heart rate in rat after an oral dose at 50 mg/kg (3h after dose). The assay is classed as functional. In short, it runs like this:
as §1

The test system of assay [7] is Rattus norvegicus. Kind of assay: Effect on systolic blood pressure in rat after an oral dose at 50 mg/kg. The assay is classed as functional, Artery. The method in brief:
as §1

Assay [8] has as its system Rattus norvegicus. Kind of assay: Ex vivo inhibition of collagen-induced blood platelet aggregation in rat was measured 2 hr after administration of vehical alone. In kind it is functional. The method in brief: (§2)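 Overnight-fasted rats were dosed orally at (50 mg/10 mL)/kg in 0.5% Tween 80; controls got vehicle at 10 mL/kg. PRP was made from carotid citrated blood 2 h later under pentobarbital. Collagen suspension (absorbance 0.270 at 420 nm) drove aggregation at 30 °C, 1100 rpm. Read-out was the initial maximal rate of absorbance fall (ΔA/min). Inhibition percent is versus controls; 5–7 rats, mean ± SD.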

In assay [9] the test system is Rattus norvegicus. Kind of assay: Effect of compound on heart rate in rat after an oral dose at 50 mg/kg (6h after dose). In kind it is functional. In short, it runs like this: as §1
Assay [10] deals with Rattus norvegicus. Kind of assay: Effect of compound on heart rate in rat after an oral dose at 50 mg/kg (5h after dose). The assay is classed as functional. The method in brief:
as §1

Assay [11] has as its system Rattus norvegicus. The assay is described as follows: Effect on heart rate in rat after an oral dose at 50 mg/kg. In kind it is functional. The method in brief: as §1
Assay [12] deals with Rattus norvegicus. The assay is described as follows: Effect on systolic blood pressure in rat after an oral dose at 50 mg/kg (6h after dose). In kind it is functional, Artery. In short, it runs like this:
as §1

The species named for assay [13] is Rattus norvegicus. The assay is described as follows: In vitro inhibition of collagen-induced blood platelet aggregation. The assay is classed as functional. The method in brief:
(§3)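 Rat PRP (about 5 × 10⁵ platelets/μL) was preincubated with compound added in saline or MeOH. Aggregation was started with bovine tendon collagen suspension in Tris buffer (absorbance 0.270 at 420 nm; lag 2–3 min). Read at 30 °C, 1100 rpm, as initial maximal rate ΔA/min. EC50 is the concentration giving 50% inhibition.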

Assay [14] concerns Rattus norvegicus. The assay is described as follows: Effect on systolic blood pressure in rat after an oral dose at 50 mg/kg (4h after dose). The assay is classed as functional, Artery. In short, it runs like this: as §1
Assay [15] deals with Rattus norvegicus. The assay is described as follows: (§4) Ex vivo inhibition of collagen-induced blood platelet aggregation in rat was measured 2 hr after oral administration of 50 mg/kg. In kind it is functional. In short, it runs like this:
as §2

For assay [16], the species on record is Rattus norvegicus. The assay is described as follows: In vitro inhibition of ADP-induced blood platelet aggregation. In kind it is functional. In short, it runs like this: (§5)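 Rat carotid citrated blood was spun at 230g for 7 min to give PRP, adjusted with PPP to about 5 × 10⁵ platelets/μL. Compound in saline or MeOH was added before 10 μM ADP in Tris-HCl/NaCl pH 7.4 with CaCl₂. Aggregation was read at 30 °C, 1100 rpm, as maximal ΔA. EC50 is the concentration giving 50% inhibition.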

The subject of assay [17] is Rattus norvegicus. The assay is described as follows: Effect of compound on systolic blood pressure in rat after an oral dose at 50 mg/kg (24h after dose). The assay is classed as functional, Artery. The method in brief:
as §1

Assay [18] deals with Rattus norvegicus. Kind of assay: Effect on heart rate in rat after an oral dose at 50 mg/kg (4h after dose). In kind it is functional. The method in brief: as §1
Assay [19] is filed under the species Rattus norvegicus. The assay is described as follows: Inhibition of collagen-induced blood platelet aggregation in rat. The assay is classed as functional. In short, it runs like this:
as §3

Assay [20] concerns Rattus norvegicus. The assay is described as follows: Effect of compound on systolic blood pressure in rat after an oral dose at 50 mg/kg (1h after dose). In kind it is functional, Artery. The method in brief: as §1
For assay [21], the species on record is Rattus norvegicus. The assay is described as follows: Inhibition of arachidonic acid-induced blood platelet aggregation in rat. In kind it is functional. The method in brief:
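Rat PRP was stimulated with arachidonic acid at 30 °C under stirring, with compound added before the agonist. EC50 was estimated from inhibition at three to six concentrations and is the mean of two to three experiments.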

Assay [22] deals with Rattus norvegicus. The assay is described as follows: Inhibition of ADP-induced blood platelet aggregation in rat given compound at an oral dose of 50 mg/kg (delta A/min *10e 3). The assay is classed as functional.
The nature of assay [23]: Inhibition ofADP-induced blood platelet aggregation in human. The assay is classed as functional. In short, it runs like this:
(§6)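 In vitro platelet aggregation test. EC50 was estimated from the inhibition rate at three to six compound concentrations and given as the mean of two to three experiments.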

Assay [24] has as its system Rattus norvegicus. Kind of assay: Inhibition of collagen-induced blood platelet aggregation in rat was measured given compound at an oral dose of 50 mg/kg (delta A/min *10e 3). The assay is classed as functional. In short, it runs like this: as §2
The species named for assay [25] is Rattus norvegicus. Kind of assay: Inhibition of ADP-induced blood platelet aggregation in rat. The assay is classed as functional. In short, it runs like this: as §5
The species named for assay [26] is Oryctolagus cuniculus. The assay is described as follows: Inhibition of serotonin/epinephrine-induced blood platelet aggregation in rabbit. In kind it is functional. In short, it runs like this:
as §6

Assay [27] relates to Rattus norvegicus. The assay is described as follows: Inhibition of collagen-induced blood platelet aggregation in rat was measured given vehicle at an oral dose of 50 mg/kg (delta A/min *10e 3). In kind it is functional. The method in brief:
as §2

Assay [28] concerns Rattus norvegicus. Described as §4. In kind it is functional. In short, it runs like this: as §2
Assay [29] deals with Rattus norvegicus. Kind of assay: Effect of compound on heart rate in rat after an oral dose at 50 mg/kg (24h after dose). In kind it is functional. In short, it runs like this:
as §1

Assay [30] relates to Rattus norvegicus. The assay is described as follows: Inhibition of ADP-induced blood platelet aggregation in rat given vehicle at an oral dose of 50 mg/kg (delta A/min *10e 3). The assay is classed as functional.
Assay [31] in a line: Inhibition of collagen-induced blood platelet aggregation in human. In kind it is functional. In short, it runs like this: (§7)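 In vitro aggregation used human platelets. EC50 was estimated from inhibition at three to six compound concentrations and is the mean of two to three experiments.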
The test system of assay [32] is Rattus norvegicus. Kind of assay: Effect of compound on heart rate in rat after an oral dose at 50 mg/kg. In kind it is functional. The method in brief:
as §1

The species named for assay [33] is Rattus norvegicus. The assay is described as follows: Inhibition of thrombin-induced blood platelet aggregation in rat. In kind it is functional. The method in brief: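 Rat PRP was prepared from citrated carotid blood of male Wistar-Imamichi rats (250 g) under pentobarbital anesthesia, spun at 230g for 7 min, and adjusted with PPP to about 5 × 10⁵ platelets/μL. Aggregation was read turbidimetrically at 30 °C with 1100 rpm stirring. Compound in saline or MeOH was added before the agonist. EC50 was estimated from inhibition at three to six concentrations, as the mean of two to three experiments.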

Assay [34] in a line: Inhibition of ADP-induced blood platelet aggregation in human. The assay is classed as functional. In short, it runs like this: as §7

As a reminder, the EC50 is the concentration at which the effect is half-maximal. `O=C1CN2Cc3c(ccc(Cl)c3Cl)N=C2N1` [ANAGRELIDE]: the “Decrease in blood pressure” value was determined as 11 in [1]; 16 in [3]; 14 in [4]; 14 in assay [12]; 14 in assay [14]; 13 in assay [17]. In addition, the Delta A/min in assay [2] was 150; in [8], 0.188; in assay [15], 0.126 ΔA/min. The Change in heart rate in assay [5] was 28%; in [6] it was 31%; in assay [9], 33%; in assay [10], 31%; in [18], 37%. The Initial blood pressure in [7] is 130 mmHg. This compound came in with an Initial heart rate in assay [11] of 377 bts min-1. The values for the EC50 in assay [13] and in assay [16] were 20 nM and 800 nM, respectively.

As to `Cl.O=C1CN2Cc3c(sc4c3CCCC4)N=C2N1`, the EC50 in [19] is 70 nM; in [21] it was 500 nM; in assay [23], 2200 nM; in assay [25] it was 2000 nM; in assay [26], 3000 nM; in [13], 70 nM. The concentration giving a half-maximal response (EC50) in [16] is 2000 nM; in [31], 1200 nM and 400 nM; in [33] it was 3000 nM; in assay [34] it was 2200 nM. Moreover, the “Decrease in blood pressure” value in [20] stood at 4; in assay [3], 8; in assay [4] it was 9; in assay [12] it was 6; in assay [14], 8; in assay [17], 4. Further, the Delta A/min in assay [22] came to 141; in assay [24] it was 0; in assay [27], 156; in assay [28], 0; in assay [30] it was 115. The “Change in heart rate” value was 4% in assay [5]; 8% in [6]; 9% in [10]; -1% in assay [29]; 9% in assay [32]; 12% in assay [18]. In addition, the Initial blood pressure in [7] worked out at 122 mmHg. Further, in assay [11], the Initial heart rate is listed as 467 bts min-1.
